In ChEMBL document CHEMBL1157070, “Polyhydroxysteroidal glycosides from the starfish Anthenea chinensis” (J Nat Prod, 2010):
Active and inactive are the calls of the source. No cut-off for these calls is given here.

How the values were obtained:
K562 = experiment: Cytotoxicity against human K562 cells after 72 hrs by MTT assay; format: functional, cell-based; conditions: K562, 72 h
Summary of the method: (§1)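 MTT colorimetric read-out per a previously described method. K-562 (human leukemia) used 10-hydroxycamptothecine as positive control, U87MG (human spongioblastoma) used nimustine. IC50 read from dose-response curves as the concentration causing 50% reduction in absorption versus control cells. Mean of three independent experiments, triplicate wells per concentration.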

Bel-7402 = experiment: Cytotoxicity against human Bel7402 cells after 72 hrs by SRB assay; format: functional, cell-based; conditions: Bel-7402, 72 h
Summary of the method: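 Human hepatoma BEL-7402 cells, sulforhodamine B protein stain per a reported method. Dose-response curves plotted; IC50 taken as the concentration giving 50% lower absorption than control cells. Means of three independent experiments, each concentration in triplicate wells. 10-Hydroxycamptothecine as positive control.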

Tubulin (Sus scrofa) = Tubulin (Sus scrofa) (UniProt P02554+P02550); experiment: Induction of pig brain tubulin polymerization at 10 ug/ml
Sequence of Tubulin (Sus scrofa) (P02550 whole entry, looked up): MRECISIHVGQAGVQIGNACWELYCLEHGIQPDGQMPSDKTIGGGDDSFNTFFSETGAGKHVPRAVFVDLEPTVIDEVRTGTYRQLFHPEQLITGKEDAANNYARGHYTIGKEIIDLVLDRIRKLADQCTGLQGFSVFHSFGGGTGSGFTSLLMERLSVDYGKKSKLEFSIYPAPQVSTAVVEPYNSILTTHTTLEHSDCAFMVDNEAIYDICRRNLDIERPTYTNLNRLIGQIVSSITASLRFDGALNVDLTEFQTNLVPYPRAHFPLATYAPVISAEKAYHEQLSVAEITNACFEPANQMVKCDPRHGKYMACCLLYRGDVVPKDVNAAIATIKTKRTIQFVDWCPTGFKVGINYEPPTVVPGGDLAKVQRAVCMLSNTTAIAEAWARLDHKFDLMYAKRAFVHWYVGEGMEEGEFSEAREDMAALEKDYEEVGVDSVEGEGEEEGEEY
Sequence of Tubulin (Sus scrofa) (P02554 whole entry, looked up): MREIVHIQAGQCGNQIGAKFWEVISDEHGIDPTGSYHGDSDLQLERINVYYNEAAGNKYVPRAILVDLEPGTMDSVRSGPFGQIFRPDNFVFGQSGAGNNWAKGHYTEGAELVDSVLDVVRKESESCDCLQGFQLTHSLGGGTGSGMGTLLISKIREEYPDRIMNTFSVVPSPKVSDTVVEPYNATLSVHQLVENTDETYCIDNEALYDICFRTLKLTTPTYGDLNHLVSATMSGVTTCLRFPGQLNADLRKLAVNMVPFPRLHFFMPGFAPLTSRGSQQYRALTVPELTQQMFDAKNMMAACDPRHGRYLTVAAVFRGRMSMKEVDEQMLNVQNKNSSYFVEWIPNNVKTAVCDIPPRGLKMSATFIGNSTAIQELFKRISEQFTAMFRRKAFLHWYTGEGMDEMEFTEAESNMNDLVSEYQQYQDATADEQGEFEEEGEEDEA

[1] = Cytotoxicity against human U87MG cells after 72 hrs by MTT assay; format: functional, cell-based, U-87MG ATCC; conditions: U-87 MG; summary of the method: as §1

Row | SMILES | Activity (Tubulin (Sus scrofa)) | IC50 (K562) [µM] | IC50 (Bel-7402) [µM] | IC50 [1] [µM]
1 | CCC(CC[C@@H](C)[C@H]1[C@H](O[C@@H]2O[C@@H]([C@@H](O)COC)[C@H](O)[C@H]2O)CC2=C3[C@@H](O[C@@H]4O[C@@H]([C@@H](O)COC)[C@H](O)[C@H]4O)[C@@H](O)[C@H]4C[C@H](O)CC[C@]4(C)[C@H]3CC[C@@]21C)C(C)C (mixture of isomers) | – | 0.6 | 2.7 | 3.6
2 | C=C(CC[C@@H](C)[C@H]1[C@H](O[C@@H]2O[C@@H]([C@@H](O)COC)[C@H](O[C@@H]3O[C@@H]([C@@H](O)COC)[C@H](O)[C@H]3O)[C@H]2O)CC2=C3[C@@H](O)[C@@H](O)[C@H]4C[C@H](O)CC[C@]4(C)[C@H]3CC[C@@]21C)C(C)C [ANTHENOSIDE G] | inactive | 4.6 | 5.5 | > 25.1
3 | CC[C@@]1(O)C(=O)OCc2c1cc1n(c2=O)Cc2cc3cc(O)ccc3nc2-1 [HYDROXYCAMPTOTHECIN] | – | 0.16 | 0.36 | –
4 | Cc1ncc(CNC(=O)N(CCCl)N=O)c(N)n1 [NIMUSTINE] | – | – | – | 0.84

Now from value to molecule, other results behind:

Row | Activity (Tubulin (Sus scrofa)) | SMILES | IC50 (K562) [µM] | IC50 (Bel-7402) [µM] | IC50 [1] [µM]
5 | inactive | CCC(CC[C@@H](C)[C@H]1[C@H](O[C@@H]2O[C@@H]([C@@H](O)COC)[C@H](O[C@@H]3O[C@@H]([C@@H](O)COC)[C@H](O)[C@H]3O)[C@H]2O)CC2=C3[C@@H](O)[C@@H](O)[C@H]4C[C@H](O)CC[C@]4(C)[C@H]3CC[C@@]21C)C(C)C (mixture of isomers) | 2.8 | 4.9 | > 24.5
6 | inactive | COC[C@H](O)[C@@H]1O[C@@H](O[C@@H]2[C@@H](O)[C@H](O[C@@H]3CC4=C5[C@@H](O)[C@@H](O)[C@H]6C[C@H](O)CC[C@]6(C)[C@H]5CC[C@]4(C)[C@H]3[C@H](C)CCCC(C)C)O[C@H]2[C@@H](O)COC)[C@H](O)[C@H]1O [ANTHENOSIDE E] | 6.1 | 8.3 | > 25.4
